Several values for one entry are separate records, joined by “and”; a condition that tells them apart may be missing. Identical values can stand only once. Where a SMILES comes first, the peptide text is derived from it. [ ]: non-standard residue; d: D form. The star is where a group is joined. X1 = O=[N+]([O-])c1cc([N+](=O)[O-])cc(*)c1; Farnesyl = CC(C)=CCC/C(C)=C/CC/C(C)=C/C*; 2Abz = Nc1ccccc1C(=O)O
Tests used:
Assay type in all cases: cell membranes
[1] = molecular target: T1, CAAX prenyl protease 2 (Saccharomyces cerevisiae S288c) (UniProt Q03530); assay: (§1) Binding affinity to Rce1p in yeast membranes assessed as reduction in binding affinity at 0.75 uM after 30 mins by Western blotting in presence of 100 uM of (3S,6S,9S,12S,15S,18R,21S,24S,27S)-3,9,15-tris(4-aminobutyl)-24-sec-butyl-21-(4-(3,5-dinitrophenylamino)butyl)-12-((S)-1-hydroxyethyl)-6-(hydroxymethyl)-22-imino-27-(2-(methylthio)ethyl)-1,4,7,10,13,16,19,25-octaoxo-1-phenyl-18-(((2E,6E)-3,7,11-trimethyldodeca-2,6,10-trienylthio)methyl)-2,5,8,11,14,17,20,23,26-nonaazaoctacosan-28-oic acid; parameters: scale not given: the % may be the effect or the level left
T1 sequence (whole entry): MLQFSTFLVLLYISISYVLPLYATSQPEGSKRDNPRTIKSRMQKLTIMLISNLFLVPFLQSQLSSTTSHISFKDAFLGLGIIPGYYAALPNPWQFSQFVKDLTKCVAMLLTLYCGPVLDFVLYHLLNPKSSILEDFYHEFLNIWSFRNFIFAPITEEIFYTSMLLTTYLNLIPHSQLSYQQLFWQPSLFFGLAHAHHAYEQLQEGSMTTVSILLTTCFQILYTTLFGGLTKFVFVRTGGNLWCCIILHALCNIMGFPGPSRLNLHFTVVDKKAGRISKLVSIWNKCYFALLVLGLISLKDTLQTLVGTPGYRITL
Summary of the method: (§2)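 Competition photolabelling: Rce1p-containing yeast membranes (0.25 μg/μL) with biotinylated benzophenone probe (0.75 μM) in 100 mM Hepes, 5 mM MgCl2, pH 7.5. Farnesylated competitor peptide added at 50 or 100 μM. UV photolysis 30 min at 4 °C, then streptavidin pull-down and anti-HA Western blot. Band intensities quantified by densitometry relative to the no-competitor reaction.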

[2] = molecular target: T1, CAAX prenyl protease 2 (Saccharomyces cerevisiae S288c); assay: as §1, with “50” for “100”; parameters: scale not given: the % may be the effect or the level left; summary of the method: as §2
[3] = substrate: CC[C@H](C)[C@H](NC(=O)[C@H](CCCCNc1cc([N+](=O)[O-])cc([N+](=O)[O-])c1)NC(=O)[C@H](CSC/C=C(\C)COCc1cccc(C(=O)c2ccccc2)c1)NC(=O)[C@H](CCCCN)NC(=O)[C@@H](NC(=O)[C@H](CCCCN)NC(=O)[C@H](CO)NC(=O)[C@H](CCCCN)NC(=O)c1ccccc1N)[C@@H](C)O)C(=O)N[C@@H](CCSC)C(=O)O; assay: Activity of Rce1p in yeast membranes assessed as enzyme-mediated Ca1a2X proteolysis per mg of protein measured every 30 to 60 seconds for 1 hr by spectrofluorimetric assay; details: Saccharomyces cerevisiae
[4] = substrate: CC[C@H](C)[C@H](NC(=O)[C@H](CCCCNc1cc([N+](=O)[O-])cc([N+](=O)[O-])c1)NC(=O)[C@H](CSC/C=C(\C)CC/C=C(\C)CCC=C(C)C)NC(=O)[C@H](CCCCN)NC(=O)[C@@H](NC(=O)[C@H](CCCCN)NC(=O)[C@H](CO)NC(=O)[C@H](CCCCN)NC(=O)c1ccccc1N)[C@@H](C)O)C(=O)N[C@@H](CCSC)C(=O)O; assay: (§3) Activity of Rce1p in yeast membranes assessed as enzyme-mediated Ca1a2X proteolysis measured every 30 to 60 seconds for 1 hr by spectrofluorimetric assay; details: Saccharomyces cerevisiae
[5] = substrate: CC[C@H](C)[C@H](NC(=O)[C@H](CCCCNc1cc([N+](=O)[O-])cc([N+](=O)[O-])c1)NC(=O)[C@H](CSC/C=C(\C)COCc1cccc(C(=O)c2ccccc2)c1)NC(=O)[C@H](CCCCN)NC(=O)[C@@H](NC(=O)[C@H](CCCCN)NC(=O)[C@H](CO)NC(=O)[C@H](CCCCN)NC(=O)c1ccccc1N)[C@@H](C)O)C(=O)N[C@@H](CCSC)C(=O)O; assay: as §3; details: Saccharomyces cerevisiae

Question: `CC[C@H](C)[C@H](NC(=O)[C@H](CCCCNc1cc([N+](=O)[O-])cc([N+](=O)[O-])c1)NC(=O)[C@H](CSC/C=C(\C)CC/C=C(\C)CCC=C(C)C)NC(=O)[C@H](CCCCN)NC(=O)[C@@H](NC(=O)[C@H](CCCCN)NC(=O)[C@H](CO)NC(=O)[C@H](CCCCN)NC(=O)c1ccccc1N)[C@@H](C)O)C(=O)N[C@@H](CCSC)C(=O)O` (H-[2Abz]KSKTKC(Farnesyl)K(X1)IM-OH) was tested. Which Activity [1] did it give?
Answer: 31%

Question: What about the Activity [2] of the same molecule?
Answer: 60%

B1: CAAX prenyl protease 2 (Saccharomyces cerevisiae S288c), Q03530 (protein)
chain: MLQFSTFLVLLYISISYVLPLYATSQPEGSKRDNPRTIKSRMQKLTIMLISNLFLVPFLQSQLSSTTSHISFKDAFLGLGIIPGYYAALPNPWQFSQFVKDLTKCVAMLLTLYCGPVLDFVLYHLLNPKSSILEDFYHEFLNIWSFRNFIFAPITEEIFYTSMLLTTYLNLIPHSQLSYQQLFWQPSLFFGLAHAHHAYEQLQEGSMTTVSILLTTCFQILYTTLFGGLTKFVFVRTGGNLWCCIILHALCNIMGFPGPSRLNLHFTVVDKKAGRISKLVSIWNKCYFALLVLGLISLKDTLQTLVGTPGYRITL
Question: How did the Vmax [3] turn out when B1 was run?
Answer: 0.093 nmol/min/mg

Question: What about the Km [4] of the same molecule?
Answer: 6.4 µM and 4 µM

Question: And the Km [5]?
Answer: 1.9 µM

— ChEMBL document CHEMBL1250459, “Photoaffinity labeling of Ras converting enzyme 1 (Rce1p) using a benzophenone-containing peptide substrate” (Bioorg Med Chem, 2010)
